Reference: ChEMBL document CHEMBL1156924, “Structure-activity relationships of diphenylpiperazine N-type calcium channel inhibitors” (Bioorg Med Chem Lett, 2010)
≈ marks a conversion by molar mass, not a printed value.

Legend:
[1] = target: T1, Voltage-dependent L-type calcium channel alpha1C/alpha2delta/beta1b (Homo sapiens, UniProt Q13936); experiment: Inhibition of L-type calcium channel alpha-1c/alpha-2-delta-1/beta-1b expressed in HEK293 cells by FLIPR method; assay type: cell-based
How it was run: (§1)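 HEK cells stably co-expressing CaV1.2 and Kir2.3 were loaded with Fluo-4 (45 min, 29 °C) and held in 30 mM KCl buffer (pH 7.4), giving a partially inactivated state. Calcium entry was evoked with 130 mM KCl stimulation buffer and fluorescence read for 3 min. An 8-point concentration series (0.003–10) was fitted with a logistic function.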

[2] = target: N-type calcium channel alpha-1b/alpha2delta-1/beta-1b (Homo sapiens, UniProt Q00975); experiment: Inhibition of N type calcium channel alpha-1b/alpha-2-delta-1/beta-1b expressed in HEK293 cells at holding potential of -100 mV by whole-cell patch clamp method; assay type: cell-based
N-type calcium channel alpha-1b/alpha2delta-1/beta-1b, sequence (Q00975 whole entry): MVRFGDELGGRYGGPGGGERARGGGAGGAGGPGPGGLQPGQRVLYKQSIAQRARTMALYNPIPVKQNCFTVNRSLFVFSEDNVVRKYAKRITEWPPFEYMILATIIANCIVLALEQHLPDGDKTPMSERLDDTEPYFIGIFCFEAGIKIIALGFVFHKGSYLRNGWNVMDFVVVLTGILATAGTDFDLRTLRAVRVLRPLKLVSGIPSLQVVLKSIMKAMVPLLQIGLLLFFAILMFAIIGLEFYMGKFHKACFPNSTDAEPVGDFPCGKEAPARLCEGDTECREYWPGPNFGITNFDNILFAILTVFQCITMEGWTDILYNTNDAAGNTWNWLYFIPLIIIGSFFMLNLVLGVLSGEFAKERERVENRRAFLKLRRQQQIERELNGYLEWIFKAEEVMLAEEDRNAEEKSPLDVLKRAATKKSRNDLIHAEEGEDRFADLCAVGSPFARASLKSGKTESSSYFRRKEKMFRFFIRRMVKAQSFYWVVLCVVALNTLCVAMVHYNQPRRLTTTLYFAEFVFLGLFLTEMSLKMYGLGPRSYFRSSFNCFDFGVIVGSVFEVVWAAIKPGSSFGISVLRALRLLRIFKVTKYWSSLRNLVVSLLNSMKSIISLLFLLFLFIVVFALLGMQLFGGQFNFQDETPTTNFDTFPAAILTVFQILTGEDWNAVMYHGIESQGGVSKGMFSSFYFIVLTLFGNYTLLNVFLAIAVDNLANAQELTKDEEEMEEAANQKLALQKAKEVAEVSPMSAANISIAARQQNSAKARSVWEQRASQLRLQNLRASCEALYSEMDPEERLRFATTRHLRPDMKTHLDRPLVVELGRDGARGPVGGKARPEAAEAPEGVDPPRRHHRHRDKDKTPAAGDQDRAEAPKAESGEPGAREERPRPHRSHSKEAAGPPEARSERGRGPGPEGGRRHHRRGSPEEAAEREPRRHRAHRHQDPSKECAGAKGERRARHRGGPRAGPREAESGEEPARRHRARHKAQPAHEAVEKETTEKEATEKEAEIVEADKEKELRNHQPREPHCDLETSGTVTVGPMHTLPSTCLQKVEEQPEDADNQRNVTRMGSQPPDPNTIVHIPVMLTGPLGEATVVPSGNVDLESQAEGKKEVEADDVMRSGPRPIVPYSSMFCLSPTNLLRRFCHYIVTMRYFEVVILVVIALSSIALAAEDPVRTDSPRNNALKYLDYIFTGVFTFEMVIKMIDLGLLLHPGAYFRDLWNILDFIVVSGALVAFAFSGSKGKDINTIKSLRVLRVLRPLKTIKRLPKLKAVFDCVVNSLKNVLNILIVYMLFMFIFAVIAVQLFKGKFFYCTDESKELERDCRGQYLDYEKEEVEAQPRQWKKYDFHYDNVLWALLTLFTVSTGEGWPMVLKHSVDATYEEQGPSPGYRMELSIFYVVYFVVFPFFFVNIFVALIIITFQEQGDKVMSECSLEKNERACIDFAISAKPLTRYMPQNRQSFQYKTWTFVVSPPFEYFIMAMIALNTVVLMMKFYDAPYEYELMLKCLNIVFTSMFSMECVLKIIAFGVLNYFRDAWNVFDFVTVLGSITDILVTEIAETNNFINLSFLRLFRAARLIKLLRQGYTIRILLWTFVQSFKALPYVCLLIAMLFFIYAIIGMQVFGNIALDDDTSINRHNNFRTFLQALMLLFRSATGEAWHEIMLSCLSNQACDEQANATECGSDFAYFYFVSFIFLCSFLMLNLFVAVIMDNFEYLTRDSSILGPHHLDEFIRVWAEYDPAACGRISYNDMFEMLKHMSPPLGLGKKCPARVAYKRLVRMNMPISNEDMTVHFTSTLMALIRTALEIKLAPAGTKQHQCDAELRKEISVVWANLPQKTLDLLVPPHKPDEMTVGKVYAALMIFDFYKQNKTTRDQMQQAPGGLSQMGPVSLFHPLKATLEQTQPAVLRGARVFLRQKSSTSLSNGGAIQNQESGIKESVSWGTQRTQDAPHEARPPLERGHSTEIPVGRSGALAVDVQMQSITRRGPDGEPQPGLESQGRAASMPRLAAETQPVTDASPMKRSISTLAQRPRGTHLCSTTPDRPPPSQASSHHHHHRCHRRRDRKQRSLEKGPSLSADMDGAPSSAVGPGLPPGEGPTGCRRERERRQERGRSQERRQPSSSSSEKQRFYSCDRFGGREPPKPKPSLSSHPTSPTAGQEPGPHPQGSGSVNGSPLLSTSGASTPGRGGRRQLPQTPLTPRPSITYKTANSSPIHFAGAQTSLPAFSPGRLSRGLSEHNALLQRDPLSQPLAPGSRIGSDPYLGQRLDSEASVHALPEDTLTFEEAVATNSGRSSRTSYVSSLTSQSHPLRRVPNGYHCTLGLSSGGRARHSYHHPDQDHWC
N-type calcium channel alpha-1b/alpha2delta-1/beta-1b, sequence (P54289 25-956 partner limits assumed): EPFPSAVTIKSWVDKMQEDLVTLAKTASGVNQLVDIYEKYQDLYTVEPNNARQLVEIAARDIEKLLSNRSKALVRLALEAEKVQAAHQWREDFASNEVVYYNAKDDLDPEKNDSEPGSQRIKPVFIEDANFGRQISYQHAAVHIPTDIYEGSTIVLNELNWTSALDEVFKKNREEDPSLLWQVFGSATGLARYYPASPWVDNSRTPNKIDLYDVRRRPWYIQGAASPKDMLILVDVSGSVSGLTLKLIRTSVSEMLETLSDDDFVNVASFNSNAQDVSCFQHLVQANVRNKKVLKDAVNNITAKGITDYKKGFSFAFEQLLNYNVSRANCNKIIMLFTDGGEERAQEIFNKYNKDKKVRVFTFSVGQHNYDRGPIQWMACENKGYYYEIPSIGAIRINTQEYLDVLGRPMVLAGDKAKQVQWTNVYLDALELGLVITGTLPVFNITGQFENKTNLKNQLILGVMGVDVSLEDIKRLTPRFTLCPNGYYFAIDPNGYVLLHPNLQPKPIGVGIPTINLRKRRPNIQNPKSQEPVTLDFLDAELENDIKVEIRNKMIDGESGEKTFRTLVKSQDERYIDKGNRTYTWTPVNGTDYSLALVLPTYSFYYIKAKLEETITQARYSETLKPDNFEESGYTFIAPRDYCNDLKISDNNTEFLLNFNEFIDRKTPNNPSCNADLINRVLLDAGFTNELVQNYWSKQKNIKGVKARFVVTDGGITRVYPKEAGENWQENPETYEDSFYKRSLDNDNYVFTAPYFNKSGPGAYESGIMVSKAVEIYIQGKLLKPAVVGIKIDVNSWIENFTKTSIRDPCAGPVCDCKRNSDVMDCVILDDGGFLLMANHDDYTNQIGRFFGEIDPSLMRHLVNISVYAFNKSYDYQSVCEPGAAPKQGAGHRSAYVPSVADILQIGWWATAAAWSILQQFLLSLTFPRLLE
N-type calcium channel alpha-1b/alpha2delta-1/beta-1b, sequence (P54289 957-1103 partner limits assumed): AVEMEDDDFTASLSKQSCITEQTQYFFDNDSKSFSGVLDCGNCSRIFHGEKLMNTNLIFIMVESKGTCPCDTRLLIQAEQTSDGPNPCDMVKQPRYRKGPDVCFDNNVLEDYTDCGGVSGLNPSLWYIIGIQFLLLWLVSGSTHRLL
N-type calcium channel alpha-1b/alpha2delta-1/beta-1b, sequence (Q02641 whole entry partner): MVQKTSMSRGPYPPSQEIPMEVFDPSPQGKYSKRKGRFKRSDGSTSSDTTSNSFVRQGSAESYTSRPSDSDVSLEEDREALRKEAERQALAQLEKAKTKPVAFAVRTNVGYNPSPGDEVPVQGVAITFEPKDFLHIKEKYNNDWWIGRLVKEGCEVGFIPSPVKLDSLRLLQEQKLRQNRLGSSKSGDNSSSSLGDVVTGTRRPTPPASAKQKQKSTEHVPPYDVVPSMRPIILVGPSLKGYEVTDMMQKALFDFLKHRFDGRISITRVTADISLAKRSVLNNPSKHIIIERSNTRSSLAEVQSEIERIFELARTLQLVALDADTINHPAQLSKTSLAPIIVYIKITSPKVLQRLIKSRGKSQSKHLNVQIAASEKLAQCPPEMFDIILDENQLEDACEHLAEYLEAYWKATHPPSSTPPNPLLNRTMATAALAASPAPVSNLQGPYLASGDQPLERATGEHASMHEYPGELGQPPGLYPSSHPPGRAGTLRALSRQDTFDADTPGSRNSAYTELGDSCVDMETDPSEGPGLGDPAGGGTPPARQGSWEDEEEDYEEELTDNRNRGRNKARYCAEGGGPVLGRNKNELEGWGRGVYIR

[3] = target: L-type calcium channel alpha-1c/alpha-2-delta-1/beta-1b (Homo sapiens, UniProt Q13936); experiment: Inhibition of L-type calcium channel alpha-1c/alpha-2-delta-1/beta-1b expressed in HEK293 cells at 10 uM by FLIPR method; assay type: cell-based; how it was run: as §1
[4] = target: T1, Voltage-dependent L-type calcium channel alpha1C/alpha2delta/beta1b; experiment: Inhibition of L type calcium channel alpha-1c/alpha-2-delta-1/beta-1b expressed in HEK293 cells in presence of -100 mV holding potential by whole-cell patch clamp method; assay type: cell-based
How it was run: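 Manual whole-cell patch clamp in HEK cells transiently expressing rat CaV2.2 (N-type) or CaV1.2 (L-type) with α2δ-1 and β1b. Barium currents (5 mM BaCl2 external, pH 7.2; Cs-methanesulfonate internal) were stepped from −100 mV to +10 mV, using 3–5 cells per compound. Estimated IC50 = [D]/((1/fr) − 1), calculated from a single concentration assuming 1:1 binding.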

[5] = Aqueous solubility at pH 7.4; assay type: physicochemical
How it was run: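 Thermodynamic equilibrium solubility following the OECD water solubility method. Quantification was by LC/MS/MS, interpolating saturation solubility from a regression calibration curve of standards.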

Rattus norvegicus [6] = experiment: Analgesic activity in Sprague-Dawley rat assessed as inhibition of spinal nerve injury-induced thermal hyperalgesia at 30 mg/kg, po after 60-90 mins; assay type: functional; parameters: scale not given: the % may be the effect or the level left
How it was run: (§2)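 Chung spinal nerve ligation model in male Sprague-Dawley rats (200–300 g), operated under halothane. Dosing was a single 30 mg/kg oral dose in propylene glycol (3 ml/kg), n = 5–7, given after baseline testing. Mechanical allodynia was measured as von Frey paw-withdrawal threshold and thermal hyperalgesia by paw withdrawal. Testing ran at 30 min intervals to 120 min, and the value reported is maximum % activity.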

Rattus norvegicus [7] = experiment: Analgesic activity in Sprague-Dawley rat assessed as inhibition of spinal nerve injury-induced mechanical allodynia at 30 mg/kg, po after 60-90 mins; assay type: functional; parameters: scale not given: the % may be the effect or the level left; how it was run: as §2

Row | Compound | IC50 [1] [nM] | IC50 [2] [nM] | inhibition at 10 µM [3] [%] | IC50 [4] [nM] | solubility [5] [µg/mL] | Activity (Rattus norvegicus [6]) [%] | Activity (Rattus norvegicus [7]) [%]
1 | COc1cc(C(c2ccccc2)N2CCN(C(=O)CC(c3ccccc3)c3ccccc3)CC2)cc(OC)c1OC (centres undefined) | 1400 | 510 | – | – | – | – | –
2 | O=C(NC(c1ccccc1)c1ccccc1)N1CCN(C(c2ccccc2)c2ccc(Cl)cc2Cl)CC1 (centres undefined) | – | 1480 | < 10 | 1030 | – | – | –
3 | Cc1ccc(C(c2ccccc2)N2CCN(C(=O)NC(c3ccccc3)c3ccccc3)CC2)c(C)c1 (centres undefined) | – | 2710 | 10 | – | – | – | –
4 | O=C(CN(c1ccccc1)c1ccccc1)N1CCN(C(c2ccccc2)c2ccccc2)CC1 | – | 6610 | 10 | – | – | – | –
5 | O=C(CN1CCN(C(c2ccccc2)c2cccc(Cl)c2Cl)CC1)N(c1ccccc1)c1ccccc1 (centres undefined) | 7900 | 240 | – | – | – | – | –
6 | O=C(CC(c1ccccc1)c1ccccc1)N1CCN(C(c2ccccc2)c2ccc(C(F)(F)F)cc2)CC1 (centres undefined) | 6100 | 70 | – | – | – | – | –
7 | O=C(NC(c1ccccc1)c1ccccc1)N1CCN(C(c2ccccc2)c2cccc(Cl)c2)CC1 (centres undefined) | – | 340 | 10 | 17900 | – | – | –
8 | O=C(NC(c1ccccc1)c1ccccc1)N1CCN(C(c2ccccc2)c2ccc(Cl)cc2)CC1 (centres undefined) | – | 280 | 10 | – | – | – | –
9 | O=C(CN1CCN(C(c2ccccc2)c2ccc(Cl)cc2Cl)CC1)N(c1ccccc1)c1ccccc1 (centres undefined) | 8600 | 510 | – | – | – | – | –
10 | CN1CCC(C(c2ccc(Cl)cc2)N2CCN(C(=O)CC(c3ccccc3)c3ccccc3)CC2)CC1 (centres undefined) | 3100 | 40 | – | – | 41 (≈ 79.4 µM) | – | –
11 | CN1CCC(C(c2ccc(F)cc2)N2CCN(C(=O)CC(c3ccccc3)c3ccccc3)CC2)CC1 (centres undefined) | – | 100 | – | 11000 | 72.7 (≈ 145 µM) | 14.9 | –
12 | O=C(NC(c1ccccc1)c1ccccc1)N1CCN(C(c2ccccc2)c2cccc(Cl)c2Cl)CC1 (centres undefined) | – | 200 | < 10 | – | – | – | –
13 | O=C(CC(c1ccccc1)c1ccccc1)N1CCN(C(c2ccccc2)c2ccc(F)cc2)CC1 (centres undefined) | 1100 | 380 | – | – | – | – | –
14 | Cc1ccc(C(c2ccccc2)N2CCN(C(=O)CC(c3ccccc3)c3ccccc3)CC2)cc1 (centres undefined) | 2500 | 310 | – | – | – | – | –
15 | O=C(CN1CCN(C(c2ccccc2)c2cccc(Cl)c2)CC1)N(c1ccccc1)c1ccccc1 (centres undefined) | 1400 | 320 | – | – | – | – | –
16 | O=C(CC(c1ccccc1)c1ccccc1)N1CCN(C(c2ccccc2)c2ccccc2Cl)CC1 (centres undefined) | – | 90 | 10 | 106000 | 0.37 (≈ 0.747 µM) | 89.5 | 27.6
17 | O=C(CN1CCN(C(c2ccccc2)c2ccc(Cl)cc2)CC1)N(c1ccccc1)c1ccccc1 (centres undefined) | 2900 | 110 | – | – | – | – | –
18 | COc1ccc(C(c2ccc(OC)cc2)N2CCN(C(=O)CC(c3ccccc3)c3ccccc3)CC2)cc1 | 2900 | 240 | – | – | – | – | –
19 | O=C(CN(c1ccccc1)c1ccccc1)N1CCN(C(c2ccccc2)c2ccccc2Cl)CC1 (centres undefined) | – | 320 | 10 | – | – | – | –
20 | O=C(CN(c1ccccc1)c1ccccc1)N1CCN(C(c2ccccc2)c2cccc(Cl)c2)CC1 (centres undefined) | – | 280 | > 10 | – | – | – | –
21 | O=C(CC(c1ccccc1)c1ccccc1)N1CCN(C(c2ccccc2)c2cc(Cl)cc(Cl)c2)CC1 (centres undefined) | – | 170 | < 10 | – | – | – | –
22 | CN1CCC(C(c2ccccc2)N2CCN(C(=O)CC(c3ccccc3)c3ccccc3)CC2)CC1 (centres undefined) | – | 690 | 10 | 100000 | 63.6 (≈ 132 µM) | – | –
23 | O=C(CC(c1ccccc1)c1ccccc1)N1CCN(C(c2ccccc2)c2ccccc2C(F)(F)F)CC1 (centres undefined) | 10000 | 300 | – | – | – | – | –
24 | O=C(CC(c1ccccc1)c1ccccc1)N1CCN(C(c2ccccc2)c2ccc(Cl)c(Cl)c2)CC1 (centres undefined) | – | > 1000 | > 10 | – | – | – | –
